Activity calls are given as the source filed them. The calls are words filed in the database; no cut-off is given here.
Molecular target: T1, Monoacylglycerol lipase ABHD6 (Mus musculus) (UniProt Q8R2Y0)
T1 sequence (whole entry): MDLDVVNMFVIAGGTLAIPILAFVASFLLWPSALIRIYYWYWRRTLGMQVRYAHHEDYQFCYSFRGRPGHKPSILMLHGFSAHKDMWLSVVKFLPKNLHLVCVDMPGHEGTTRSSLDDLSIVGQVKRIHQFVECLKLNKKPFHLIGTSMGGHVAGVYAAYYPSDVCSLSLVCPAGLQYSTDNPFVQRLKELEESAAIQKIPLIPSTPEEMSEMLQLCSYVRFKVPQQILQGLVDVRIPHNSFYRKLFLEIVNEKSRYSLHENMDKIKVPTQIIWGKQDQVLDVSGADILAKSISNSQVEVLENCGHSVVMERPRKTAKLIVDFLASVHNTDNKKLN
Experiment: Inhibition of ABHD6 in mouse whole brain membranes at 10 uM incubated for 1 hr by TAMRA-FP probe based competitive activity-based protein profiling assay
Assay type: cell membranes
Settings: Membrane
Method in brief: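 Competitive ABPP on mouse brain membranes (100 µg) treated 1 h with DMSO or inhibitor. TAMRA-FP labelling then ran 1 h at RT (final probe 2 µM). Reaction was quenched with gel loading buffer and proteins resolved by 10% SDS–PAGE for fluorescent band read-out. WWL70 located the ABHD6 band. Gels are representative of two experiments.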

For `COc1nn(Cc2cccc(N)c2)c(=O)o1`, the inhibition was “Active”.

— ChEMBL document CHEMBL3612019, “Revisiting 1,3,4-Oxadiazol-2-ones: Utilization in the Development of ABHD6 Inhibitors” (Bioorg Med Chem, 2015)
